Source: PubChem (several laboratories)
Only some compounds are listed: those with a hit (about 3.2% of all), similar ones and a draw of the others.
NR2E3 ag-1: inhibitors of NR2E3-RetCOR corepressor binding, primary screen, NR2E3 agonist project, biochemical, TR-FRET, GST-NR2E3, biotin-RetCOR; AID 2300, 2010; inhibition of corepressor binding, % at 4.78 µM; 1536-well; 320,000 compounds, 0.12% hits; Photoreceptor-specific nuclear receptor (Homo sapiens), Q9Y5X4;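 active means percent inhibition above the cutoff of mean plus 3 SD of all tested compounds, set per screening campaign, cut at about 20% in these data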
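system = GST-tagged NR2E3 plus biotinylated RetCOR corepressor | input = 1.35 nM GST-NR2E3 | also added = 7 nM biotin-RetCOR | schedule = 5 h incubation at 4 °C | measured by = TR-FRET with europium anti-GST and streptavidin-D2, 340 nm excitation | read-out = percent loss of FRET ratio relative to control wells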
DAX1 inh-1: DAX1 (NR0B1) inhibitors on StAR promoter, primary screen, cell-based, luminescence, SF-1 (NR5A1), full-length DAX-1; AID 652010, 2013; 370,000 compounds, 1.1% hits; HEK293T StAR-luciferase reporter, SF-1/DAX-1 repression relief; inhibition, % at 6.8 µM;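 active means inhibition above the mean over all tested compounds plus 3 SD, cut at about 3.6% in these data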;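 further: higher inhibition means more luminescence from relief of DAX-1 repression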
NR2E3 ag-2: NR2E3 agonists in two-hybrid cells, primary screen, cell-based, luminescence, CHO-S, Gal4-NCOR/VP16-NR2E3; Photoreceptor-specific nuclear receptor (Homo sapiens), Q9Y5X4; luciferase; inhibition of corepressor binding, % at 3.98 µM; 360,000 compounds, 0.35% hits; AID 602229, 2012;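 active means inhibition above the mean of all tested compounds plus 3 SD, cut at about 70% in these data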;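 further: higher means lower luciferase signal from less NR2E3 corepressor binding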
SMARCA2 act: SMARCA2 (BRM) function activators, primary screen, cell-based, luminescence, high throughput. MG213 cells, MMTV-luciferase reporter, dexamethasone, overnight. activation, % at 9.1 µM. 370,000 compounds, 1% hits. AID 652017, 2013; in the data active means activation above about 7.8%
JMJD2C inh: inhibitors of GASC-1 histone demethylase, primary screen, biochemical, fluorescence, DELFIA europium; GST-JMJD2C(1-420) H3K9me3 demethylation; inhibition, % at 2.35 µM; 330,000 compounds, 0.069% hits;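 active means more than half of a compound's replicate wells show inhibition beyond 50%, single wells judged on their own value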;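 further: signal counts dimethyl H3K9 product captured on neutravidin plate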
DAX1 inh-2: DAX1 (NR0B1) inhibitors, primary screen, cell-based, HEK293, Gal4-DAX1, luciferase luminescence; Nuclear receptor subfamily 0 group B member 1 (Homo sapiens), P51843; HEK293 Gal4-DAX1 luciferase reporter; inhibition, % at 6.75 µM; 340,000 compounds, 0.99% hits;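 active means inhibition above the mean over all tested compounds plus 3 SD, cut at about 4.2% in these data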;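 further: inhibition shows as a rise in luminescence from relieved DAX1 repression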
DAX1 inh confirm: DAX1 (NR0B1) inhibitors relieving SF-1 repression, confirmation, cell-based, luminescence, HEK293T, full-length DAX-1, SF-1 activated StAR promoter; inhibition, % at 6.8 µM; HEK293T StAR-promoter luciferase reporter, SF-1/DAX-1 repression; AID 652134, 2013; 2,400 compounds, 87% hits; shares compounds with DAX1 inh-1;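 active means inhibition above the average of every tested compound plus 3 SD, cut at about 3.8% in these data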
Target sequence (P51843 whole entry, looked up): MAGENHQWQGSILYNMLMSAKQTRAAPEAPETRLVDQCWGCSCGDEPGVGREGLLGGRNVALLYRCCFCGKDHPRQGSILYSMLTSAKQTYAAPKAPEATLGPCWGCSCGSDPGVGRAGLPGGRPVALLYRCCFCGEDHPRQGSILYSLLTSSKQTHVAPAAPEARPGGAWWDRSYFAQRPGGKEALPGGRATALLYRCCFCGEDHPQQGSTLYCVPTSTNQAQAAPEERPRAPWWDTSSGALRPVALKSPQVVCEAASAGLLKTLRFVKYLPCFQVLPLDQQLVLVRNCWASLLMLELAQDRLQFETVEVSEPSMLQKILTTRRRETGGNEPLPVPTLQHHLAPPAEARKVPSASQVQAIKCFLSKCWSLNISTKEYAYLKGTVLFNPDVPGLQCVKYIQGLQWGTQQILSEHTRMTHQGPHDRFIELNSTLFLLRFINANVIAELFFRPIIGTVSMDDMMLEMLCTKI
SF1 AF2mut Luc: StAR reporter signal changes without DAX1, counter-screen for DAX1 inhibitor project, cell-based, luminescence, AF-2 mutant SF-1, transactivation; shares compounds with DAX1 inh-1; HEK293 StAR-luciferase, SF-1 AF2 mutant; inhibition, % at 6.8 µM; 2,400 compounds, 78% hits;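 active means inhibition above the mean of all tested compounds plus 3 SD, cut at about 3% in these data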
Numbers stand for hits; - = inactive; . = no result shown.

SMILES | NR2E3 ag-1 | DAX1 inh-1 | NR2E3 ag-2 | SMARCA2 act | JMJD2C inh | DAX1 inh-2 | DAX1 inh confirm | SF1 AF2mut Luc
O=C(NC(=S)Nc1ccc2ncccc2c1)c1ccccc1 | - | 4.8 | - | - | - | - | 7.7 | 5.8
COc1ccccc1Cc1c(-c2ccccc2)nc2ccc(C)cn12 | . | 5.2 | . | - | . | . | - | 4.3
COc1ccc(-c2cccc(NC(=O)c3ccco3)c2)nn1 | - | - | - | - | - | - | . | .
O=C(Nc1ccc2oc(-c3ccccc3F)nc2c1)c1ncn[nH]1 | - | 5.0 | - | - | - | - | 9.3 | 5.3
Cc1c(NC(=O)C2CCCN(S(=O)(=O)c3ccc(C(C)(C)C)cc3)C2)c(=O)n(-c2ccccc2)n1C (stereo not drawn) | . | - | . | - | . | . | . | .
Cc1cccc(Oc2nc(-c3ccccn3)nc3ccccc23)c1 | - | - | - | - | - | - | . | .
O=C(Nc1nc2ccccc2[nH]1)c1cccs1 | - | 6.6 | - | - | - | - | 4.6 | 4.6
Cc1cc(S(=O)(=O)NCCCN2CCOCC2)ccc1Br | - | - | - | - | - | - | . | .
Cn1ccc(C(=O)Nc2ccc(Br)cc2Br)n1 | - | 4.9 | - | - | - | - | 11 | 6.6
Cc1ccc(NC(=O)c2ccn(C)n2)c(Br)c1 | - | 5.9 | - | - | - | - | 13 | 8.8
c1ccc(-c2nc(-c3nccc4ccccc34)oc2-c2ccccc2)cc1 | - | 4.8 | - | - | - | 5.0 | 4.8 | -
O=C(Cn1c(-c2cncs2)nc2ccccc21)NCc1cccs1 | . | - | . | - | . | . | . | .
O=C(NC(=S)Nc1ccc2nc[nH]c2c1)c1ccccc1 | - | 6.5 | - | - | - | - | 5.9 | 3.1
O=C(NC1=NCCS1)c1csc2ccccc12 | - | 4.5 | - | - | - | - | 12.2 | 8.1
COC(=O)[C@H](C(C)C)N(Cc1cn(Cc2ccccc2)nn1)S(=O)(=O)c1ccccc1Br | . | - | . | - | . | . | . | .
Cc1ccc(NC(=O)N2CCc3ccccc32)cc1C | - | 7.4 | - | - | - | - | 16 | 8.4
Cc1ccn2c(Cc3ccccc3)c(-c3ccc(F)cc3)nc2c1 | . | 5.9 | - | - | . | - | - | -
O=C(NC1CCCCN(Cc2cccc(Cl)c2)C1=O)c1c(F)cccc1F (stereo not drawn) | . | - | . | - | . | . | . | .
O=C(O)CCC(=O)N1CCN(c2nc(-c3ccccc3)c3cc(Br)ccc3n2)CC1 | - | - | - | - | - | - | . | .
CC(=O)N1C[C@@H](CO)[C@@H](N(C)C(=O)/C=C/c2ccccc2)C[C@H]1c1ccccc1 | . | - | . | - | . | . | . | .
Cc1ccc(NC(=O)c2ccccn2)c(Br)c1 | - | 8.5 | - | - | - | 6.4 | 15 | 12
Cc1cccc(-c2nc3cc(NC(=O)C4CCCO4)ccc3o2)c1 (stereo not drawn) | - | 6.8 | - | - | - | - | 15 | 5.4
COc1ccc(C(=O)Nc2nccs2)cc1OC | - | - | - | - | - | - | . | .
